Source: ChEMBL document CHEMBL1806488, “Design, synthesis and biological evaluation of 2'-deoxy-2',2'-difluoro-5-halouridine phosphoramidate ProTides” (Bioorg Med Chem, 2011)
pEC50, pIC50: −log10 of the molar value.

How the values were obtained:
Human betaherpesvirus 5 [1] = assay: Antiviral activity against Human cytomegalovirus AD-169 infected in human HEL cells assessed as reduction in the virus plaque formation; assay type: functional, organism-based; conditions: Human betaherpesvirus 5, AD169, HEL
Method in brief: (§1)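 HEL cells were infected with 100 PFU of HCMV (AD-169 or Davis) in the presence of compound.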

CCRF-CEM = assay: Antiproliferation activity against human CEM cells after 3 days by coulter counter; assay type: cell-based; conditions: 72 h
Method in brief: (§2)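 L1210, FM3A, CEM or HeLa cells at 300,000–500,000 cells/mL were mixed 1:1 with compound dilutions. Incubation at 37 °C lasted 2 days (L1210, FM3A) or 3 days (CEM, HeLa), after which cells were counted with a Coulter counter.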

FM3A = assay: Antiproliferation activity against mouse FM3A cells after 2 days by coulter counter; assay type: cell-based; conditions: 48 h; method in brief: as §2
HeLa = assay: Antiproliferation activity against human HeLa cells after 3 days by coulter counter; assay type: cell-based; conditions: 72 h; method in brief: as §2
Human alphaherpesvirus 2 = assay: Antiviral activity against Herpes simplex virus-2 G infected in human HEL cells assessed as inhibition of virus-induced cytopathic effect after 4 days by microscopic analysis; assay type: functional, organism-based; conditions: Human alphaherpesvirus 2, strain G, 96 h
Method in brief: (§3)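 Confluent monolayers (CRFK for feline herpes virus; HEL for HSV-2 G) were inoculated with 100 CCID50 of virus in the presence of compound at 200, 40, 8, … μM. Cytopathicity was scored once it was complete in untreated infected controls.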

HEL = assay: Cytotoxicity against human HEL cells by colorimetric formazan-based MTS assay; assay type: cell-based
Human alphaherpesvirus 3 [2] = assay: Antiviral activity against Varicella-zoster virus YS expressing thymidine kinase infected in human HEL cells assessed as reduction in the virus plaque formation; assay type: functional, organism-based; conditions: Human alphaherpesvirus 3, YS
Vaccinia virus = assay: Antiviral activity against Vaccinia virus infected in human HEL cells assessed as inhibition of virus-induced cytopathic effect after 4 days by microscopic analysis; assay type: functional, organism-based; conditions: Orthopoxvirus vaccinia, 96 h
L1210 = assay: Antiproliferation activity against mouse L1210 cells after 2 days by coulter counter; assay type: cell-based; conditions: L1210, 48 h; method in brief: as §2
Human betaherpesvirus 5 [3] = assay: Antiviral activity against Human cytomegalovirus Davis infected in human HEL cells assessed as reduction in the virus plaque formation; assay type: functional, organism-based; conditions: Human betaherpesvirus 5, Davis; method in brief: as §1
Human alphaherpesvirus 1 [4] = assay: Antiviral activity against acyclovir-resistant TK-deficient Herpes simplex virus-1 KOS infected in human HEL cells assessed as inhibition of virus-induced cytopathic effect after 4 days by microscopic analysis; assay type: functional, organism-based; conditions: Human alphaherpesvirus 1, KOS, 96 h
[5] = Cytotoxicity against human HEL cells assessed as alteration of normal cell morphology by microscopic analysis; assay type: cell-based
Method in brief: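 Uninfected HEL cells were examined under the microscope. The minimum cytotoxic concentration is the lowest concentration causing a detectable alteration of normal cell morphology.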

Human alphaherpesvirus 3 [6] = assay: Antiviral activity against Varicella-zoster virus OKA expressing thymidine kinase infected in human HEL cells assessed as reduction in the virus plaque formation; assay type: functional, cell-based; conditions: Human alphaherpesvirus 3, strain Oka vaccine
Human alphaherpesvirus 3 [7] = assay: Antiviral activity against thymidine kinase-deficient Varicella-zoster virus YS/R infected in human HEL cells assessed as reduction in the virus plaque formation; assay type: functional, organism-based; conditions: Human alphaherpesvirus 3, YS/R
Human alphaherpesvirus 3 [8] = assay: Antiviral activity against thymidine kinase-deficient Varicella-zoster virus 07-1 infected in human HEL cells assessed as reduction in the virus plaque formation; assay type: functional, organism-based; conditions: Human alphaherpesvirus 3, 07-1, HEL
Felid alphaherpesvirus 1 = assay: Antiviral activity against Feline herpesvirus infected in cat CRFK cells assessed as inhibition of virus-induced cytopathic effect after 4 days by microscopic analysis; assay type: functional, organism-based; conditions: Felid alphaherpesvirus 1, CRFK, 96 h; method in brief: as §3
[9] = Cytotoxicity against cat CRFK cells by colorimetric formazan-based MTS assay; assay type: cell-based, Felis catus
Human alphaherpesvirus 1 [10] = assay: Antiviral activity against Herpes simplex virus 1 KOS infected in human HEL cells assessed as inhibition of virus-induced cytopathic effect after 4 days by microscopic analysis; assay type: functional, organism-based; conditions: Human alphaherpesvirus 1, KOS, 96 h
Thymidine kinase [11] = target: T1, Thymidine kinase (Human alphaherpesvirus 1, UniProt Q9QNF7); assay: Inhibition of Herpes simplex virus-1 thymidine kinase-mediated phosphorylation of [methyl-3H]dThd at 1 uM after 30 mins by scintillation counting
T1 sequence (Q9QNF7 whole entry): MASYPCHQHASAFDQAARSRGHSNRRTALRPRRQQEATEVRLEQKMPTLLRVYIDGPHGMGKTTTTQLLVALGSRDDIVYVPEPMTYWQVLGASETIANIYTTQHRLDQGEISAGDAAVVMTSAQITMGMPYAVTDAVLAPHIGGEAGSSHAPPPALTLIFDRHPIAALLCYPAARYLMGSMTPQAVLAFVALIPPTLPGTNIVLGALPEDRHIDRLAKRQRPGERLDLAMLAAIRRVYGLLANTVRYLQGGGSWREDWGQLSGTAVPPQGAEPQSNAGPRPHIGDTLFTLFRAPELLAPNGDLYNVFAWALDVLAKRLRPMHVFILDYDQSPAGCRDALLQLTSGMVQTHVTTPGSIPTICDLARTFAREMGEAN

[12] = Inhibition of Varicella-zoster virus thymidine kinase-mediated phosphorylation of [methyl-3H]dThd at 1 uM after 30 mins by scintillation counting; set-up: species or system Human alphaherpesvirus 3
Thymidine kinase [13] = target: T2, Thymidine kinase (Feline herpesvirus 1, UniProt P13159); assay: Inhibition of Feline herpesvirus thymidine kinase assessed as phosphorylation of 1 uM [methyl-3H]dThd after 30 mins by scintillation counting; set-up: species or system Felid alphaherpesvirus 1
T2 sequence (P13159 whole entry): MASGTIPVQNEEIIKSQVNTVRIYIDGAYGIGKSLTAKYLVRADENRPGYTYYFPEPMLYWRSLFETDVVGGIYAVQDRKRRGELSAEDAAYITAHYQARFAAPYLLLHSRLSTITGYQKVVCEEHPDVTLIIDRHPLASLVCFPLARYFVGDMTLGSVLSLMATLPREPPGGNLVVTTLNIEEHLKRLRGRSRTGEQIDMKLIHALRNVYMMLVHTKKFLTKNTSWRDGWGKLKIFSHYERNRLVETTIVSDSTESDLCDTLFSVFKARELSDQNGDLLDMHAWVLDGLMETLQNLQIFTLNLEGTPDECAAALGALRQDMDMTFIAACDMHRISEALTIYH

Row | Compound | pEC50 (Human betaherpesvirus 5 [1]) | pIC50 (CCRF-CEM) | pIC50 (FM3A) | pIC50 (HeLa) | pEC50 (Human alphaherpesvirus 2) | CC50 (HEL) [µM] | pEC50 (Human alphaherpesvirus 3 [2]) | pEC50 (Vaccinia virus) | pIC50 (L1210) | pEC50 (Human betaherpesvirus 5 [3]) | pEC50 (Human alphaherpesvirus 1 [4]) | MCC [5] [µM] | pEC50 (Human alphaherpesvirus 3 [6]) | pEC50 (Human alphaherpesvirus 3 [7]) | pEC50 (Human alphaherpesvirus 3 [8]) | pEC50 (Felid alphaherpesvirus 1) | CC50 ([9]; crfk) [µM] | pEC50 (Human alphaherpesvirus 1 [10]) | also measured
1 | COC(=O)[C@H](C)NP(=O)(OC[C@H]1O[C@@H](n2cc(I)c(=O)[nH]c2=O)C(F)(F)[C@@H]1O)Oc1cccc2ccccc12 (stereo partly specified) | < 4.30 | 4.22 | 4.34 | 3.88 | < 4.00 | ≥ 100 | 4.54 | < 4.00 | 3.87 | < 4.30 | < 4.00 | > 50 | 4.60 | < 4.30 | < 4.30 | < 4.70 | 92 | < 4.00 | 
2 | Nc1ccn(C[C@@H](CO)OCP(=O)(O)O)c(=O)n1 [CIDOFOVIR] |  |  |  |  |  |  |  | 5.00 |  |  |  | > 250 |  |  |  | 5.89 |  |  | CC50 ([9]; CRFK cells): > 100 µM
3 | O=c1[nH]c(=O)n([C@@H]2O[C@H](CO)[C@@H](O)C2(F)F)cc1I | < 4.30 | 3.81 | 3.39 | 3.64 | 4.19 | > 100 | 4.89 | < 4.00 | 3.52 | < 4.30 | 4.70 | > 50 | 5.04 | < 4.30 | < 4.30 | 5.92 | > 100 | 4.80 | pIC50 (Thymidine kinase [11]): 5.46; pIC50 [12]: 4.72; pIC50 (Thymidine kinase [13]): 4.42
4 | O=c1[nH]c(=O)n([C@@H]2O[C@H](CO)[C@@H](O)C2(F)F)cc1Cl | < 4.30 | < 3.30 | < 3.30 | ≤ 3.30 | ≤ 4.00 | > 100 | < 4.30 | < 4.00 | < 3.30 | < 4.30 | 4.11 | > 50 | ≤ 4.30 | < 4.30 | < 4.30 | 4.89 | > 100 | 4.48 | pIC50 (Thymidine kinase [11]): 4.66; pIC50 [12]: 4.46; pIC50 (Thymidine kinase [13]): 4.03
5 | Nc1nc2c(ncn2COC(CO)CO)c(=O)[nH]1 [GANCICLOVIR] |  |  |  |  |  |  |  | < 4.00 |  |  |  | > 100 |  |  |  |  |  |  | 
6 | COC(=O)[C@H](C)NP(=O)(OC[C@H]1O[C@@H](n2cc(I)c(=O)[nH]c2=O)C(F)(F)[C@@H]1O)Oc1ccccc1 (stereo partly specified) | < 4.30 | 3.75 | 3.59 | 3.90 | < 4.00 | 51 |  | < 4.00 | 3.65 | < 4.30 | < 4.00 | > 50 | < 4.30 |  | < 4.30 | 4.55 | > 100 | < 4.00 | 
7 | Cc1cn([C@@H]2O[C@H](CO)[C@@H](O)C2(F)F)c(=O)[nH]c1=O | < 4.30 | < 3.30 | < 3.30 | < 3.30 | 4.41 | 100 | 5.00 | ≤ 4.00 | < 3.30 | < 4.30 | 4.70 | > 50 | 5.24 | < 4.30 | < 4.30 | < 4.00 | > 100 | 4.92 | pIC50 (Thymidine kinase [11]): 5.55; pIC50 [12]: 4.68; pIC50 (Thymidine kinase [13]): 4.07
8 | O=c1[nH]c(=O)n([C@H]2C[C@H](O)[C@@H](CO)O2)cc1/C=C/Br [BRIVUDINE] |  |  |  |  |  | 512 |  | 5.00 |  |  |  | ≥ 250 | 7.52 | < 3.82 | ≤ 4.22 | 4.52 | > 100 |  | 
9 | C[C@H](NP(=O)(OC[C@H]1O[C@@H](n2cc(I)c(=O)[nH]c2=O)C(F)(F)[C@@H]1O)Oc1ccccc1)C(=O)OCc1ccccc1 (stereo partly specified) |  |  |  |  | 4.30 |  |  | 4.24 |  |  | ≤ 4.00 | > 100 |  |  |  | 5.36 | ≥ 70 | 4.57 | 
10 | O=c1[nH]c(=O)n([C@@H]2O[C@H](CO)[C@@H](O)C2(F)F)cc1Br | < 4.30 | < 3.30 | < 3.30 | 3.34 | < 4.00 | > 100 | 4.64 | < 4.00 | < 3.30 | < 4.30 | 4.14 | > 50 | 4.96 | < 4.30 | < 4.30 | 5.62 | > 100 | 4.82 | pIC50 (Thymidine kinase [11]): 5.12; pIC50 [12]: 4.59; pIC50 (Thymidine kinase [13]): 4.47
11 | C[C@H](NP(=O)(OC[C@H]1O[C@@H](n2cc(Br)c(=O)[nH]c2=O)C(F)(F)[C@@H]1O)Oc1ccccc1)C(=O)OCc1ccccc1 (stereo partly specified) | < 4.30 | 3.98 | 4.04 | 3.83 | < 4.00 | ≥ 50 |  | < 4.00 | 4.30 | < 4.30 | < 4.00 | > 50 | 4.41 |  | < 4.30 | 4.94 | > 100 | < 4.00 | 
12 | C[C@H](NP(=O)(OC[C@H]1O[C@@H](n2cc(I)c(=O)[nH]c2=O)C(F)(F)[C@@H]1O)Oc1cccc2ccccc12)C(=O)OCc1ccccc1 (stereo partly specified) | < 4.30 | 4.68 |  | 4.54 | < 4.70 | 49 |  | < 4.70 | 4.64 | < 4.30 | < 4.70 | > 50 | 5.07 |  | 4.43 | < 4.70 | 36 | < 4.70 | 
13 | Nc1nc2c(ncn2COCCO)c(=O)[nH]1 [ACYCLOVIR] |  |  |  |  |  | > 400 |  | < 3.60 |  |  |  | > 250 |  |  |  | 6.00 |  |  | CC50 ([9]; CRFK cells): > 100 µM
14 | C[C@H](NP(=O)(OC[C@H]1O[C@@H](n2cc(Cl)c(=O)[nH]c2=O)C(F)(F)[C@@H]1O)Oc1ccccc1)C(=O)OCc1ccccc1 (stereo partly specified) | < 4.30 | 3.71 | 3.65 | 3.70 | < 4.00 | ≥ 100 |  | < 4.00 | 3.76 | < 4.30 | < 4.00 | > 50 | < 4.30 |  | < 4.30 | < 4.00 | > 100 | < 4.00 | 
